ChEMBL document CHEMBL3861974, “Discovery of a Selective Aurora A Kinase Inhibitor by Virtual Screening” (J Med Chem, 2016)
The source made the active and inactive calls. The rule behind the calls is not given here.

Tests used:
Homo sapiens = species: Homo sapiens; assay: Selectivity index, ratio of IC50 for Aurora-B/INCENP (unknown origin) to IC50 for His-tagged human Aurora A kinase ([…] residues) expressed in Escherichia coli BL21 (DE3) Rosetta cells
Aurora kinase A [1] = molecular target: T1, Aurora kinase A (Homo sapiens, UniProt O14965); assay: Inhibition of His-tagged human Aurora A kinase ([…] residues) expressed in Escherichia coli BL21 (DE3) Rosetta cells using biotinylated STK2 substrate incubated for 30 mins by HTRF assay
T1 sequence (O14965 whole entry): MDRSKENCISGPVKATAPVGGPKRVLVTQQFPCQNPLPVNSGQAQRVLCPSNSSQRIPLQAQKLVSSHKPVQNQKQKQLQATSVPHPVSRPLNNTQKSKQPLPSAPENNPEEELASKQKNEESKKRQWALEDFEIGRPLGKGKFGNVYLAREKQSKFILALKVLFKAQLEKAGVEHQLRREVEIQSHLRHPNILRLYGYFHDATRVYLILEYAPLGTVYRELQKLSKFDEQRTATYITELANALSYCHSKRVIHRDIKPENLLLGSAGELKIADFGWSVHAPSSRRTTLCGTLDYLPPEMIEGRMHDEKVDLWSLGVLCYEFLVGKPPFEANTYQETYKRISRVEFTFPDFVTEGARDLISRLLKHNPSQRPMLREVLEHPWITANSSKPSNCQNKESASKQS

[2] = molecular target: Aurora kinase B/Inner centromere protein (Homo sapiens, UniProt Q96GD4); assay: Inhibition of Aurora-B/INCENP (unknown origin) using biotinylated STK2 substrate incubated for 30 mins by HTRF assay; assay type: protein-complex assay
Outline: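 Biochemical kinase inhibition was read by HTRF with 20 µM ATP. Aurora B was assayed as its complex with the activator INCENP. For Aurora A, IC50 curves were recorded at different TPX2 concentrations.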

HeLa Kyoto = assay: Increase in mitotic index in human HeLa Kyoto cells incubated for 20 hrs; assay type: functional, cell-based
Outline: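 HeLa Kyoto cells were incubated overnight with compound, and the fraction of mitotic cells was scored. The experiment was repeated twice; mean ± SD.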

Aurora kinase B [3] = molecular target: T2, Aurora kinase B (Homo sapiens, UniProt Q96GD4); conditions: HeLa Kyoto, 2.5 uM
Aurora kinase B [4] = molecular target: T2, Aurora kinase B; conditions: HeLa Kyoto, 2.5 uM; remark: listed apart in the source
Aurora kinase A [5] = molecular target: T1, Aurora kinase A; assay: Inhibition of Aurora A kinase autophosphorylation at Thr288 in human HeLa Kyoto cells incubated for 20 hrs; assay type: cell-based

Aurora kinase B/Inner centromere protein, sequence (Q96GD4 whole entry): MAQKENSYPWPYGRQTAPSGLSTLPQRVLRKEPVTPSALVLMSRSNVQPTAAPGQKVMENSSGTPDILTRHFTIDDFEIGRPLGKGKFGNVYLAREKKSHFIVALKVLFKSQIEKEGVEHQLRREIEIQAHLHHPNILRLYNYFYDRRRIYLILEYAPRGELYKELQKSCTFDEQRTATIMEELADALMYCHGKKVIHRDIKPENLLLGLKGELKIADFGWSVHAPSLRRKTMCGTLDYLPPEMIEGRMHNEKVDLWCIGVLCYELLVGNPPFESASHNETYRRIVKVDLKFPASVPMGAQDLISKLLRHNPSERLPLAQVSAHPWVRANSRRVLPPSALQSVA
Aurora kinase B/Inner centromere protein, sequence (Q9NQS7 whole entry, further chain): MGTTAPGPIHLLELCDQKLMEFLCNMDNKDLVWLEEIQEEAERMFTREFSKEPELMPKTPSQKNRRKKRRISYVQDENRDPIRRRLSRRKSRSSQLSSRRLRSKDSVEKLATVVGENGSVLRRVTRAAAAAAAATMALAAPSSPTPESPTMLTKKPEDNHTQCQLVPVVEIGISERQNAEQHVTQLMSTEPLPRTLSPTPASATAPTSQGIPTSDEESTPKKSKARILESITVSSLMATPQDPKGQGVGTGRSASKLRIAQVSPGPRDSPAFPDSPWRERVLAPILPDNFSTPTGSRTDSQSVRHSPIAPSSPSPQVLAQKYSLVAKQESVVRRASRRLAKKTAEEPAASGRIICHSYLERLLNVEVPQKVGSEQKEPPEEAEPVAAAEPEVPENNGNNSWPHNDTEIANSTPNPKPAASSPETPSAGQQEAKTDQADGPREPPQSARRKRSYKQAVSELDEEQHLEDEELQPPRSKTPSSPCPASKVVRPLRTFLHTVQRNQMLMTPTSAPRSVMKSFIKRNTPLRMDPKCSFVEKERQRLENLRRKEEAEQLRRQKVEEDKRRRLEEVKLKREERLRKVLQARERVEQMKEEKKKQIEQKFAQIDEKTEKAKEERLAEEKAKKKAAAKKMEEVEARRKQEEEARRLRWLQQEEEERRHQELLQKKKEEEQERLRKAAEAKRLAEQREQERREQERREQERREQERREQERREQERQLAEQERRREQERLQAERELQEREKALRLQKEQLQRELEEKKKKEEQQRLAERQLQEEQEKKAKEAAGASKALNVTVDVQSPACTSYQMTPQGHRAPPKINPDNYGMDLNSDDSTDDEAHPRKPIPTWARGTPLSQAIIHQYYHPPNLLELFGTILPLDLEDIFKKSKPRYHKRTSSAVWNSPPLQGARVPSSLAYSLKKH
T2 sequence (Q96GD4 whole entry): as the sequence (Q96GD4 whole entry) above

| IC50 (Aurora kinase A [1]) | Compound | also measured |
| --- | --- | --- |
| 190 nM | CCc1ccc(/N=C2\S/C(=C\c3ccnc(N)c3)C(=O)N2C)cc1 | Ratio IC50 (Homo sapiens): 121; IC50 [2]: 23000 nM |
| 370 nM | CN1C(=O)/C(=C/c2ccncc2)S/C1=N\c1ccc(C(F)(F)F)cc1 |  |
|  | COc1cc(Nc2ncc3c(n2)-c2ccc(Cl)cc2C(c2c(F)cccc2OC)=NC3)ccc1C(=O)O | Activity (HeLa Kyoto): Dose-dependent effect |
| 23000 nM | O=c1[nH]c2ccc(Cl)cc2n1-c1nc2ccccc2[nH]1 |  |
| > 70000 nM | O=c1[nH]c2ccccc2n1-c1nc2cc(C(F)(F)F)ccc2[nH]1 |  |
| 300 nM | CN1C(=O)/C(=C/c2ccncc2)S/C1=N\c1ccc(Br)cc1 |  |
| 600 nM | CCc1ccc(/N=C2\S/C(=C\c3ccnc(Nc4ccccc4)c3)C(=O)N2C)cc1 |  |
|  | COc1cc2c(Nc3ccc(NC(=O)c4ccccc4)cc3)ncnc2cc1OCCCN1CCOCC1 | inhibition (Aurora kinase B [3]): Active; inhibition (Aurora kinase B [4]): Active |
| 52000 nM | CCc1ccccc1/N=C1\S/C(=C\c2ccncc2)C(=O)N1C |  |
| 11000 nM | CNC(=O)c1ccc2[nH]c(=O)n(-c3nc4ccccc4[nH]3)c2c1 |  |
| 220 nM | CCc1ccc(/N=C2\S/C(=C\c3ccnc(Nc4ccccn4)c3)C(=O)N2C)cc1 |  |
| > 200000 nM | O=c1[nH]c2cc(Cl)ccc2n1-c1nc2ccccc2[nH]1 |  |
| 7800 nM | Cc1ccc2[nH]c(-n3c(=O)[nH]c4ccccc43)nc2c1 |  |
| > 50000 nM | CNC(=O)c1ccc2c(c1)[nH]c(=O)n2-c1nc2ccccc2[nH]1 |  |
| 6 nM | CCc1ccc(/N=C2\S/C(=C\c3ccnc(NC(=O)CC(=O)O)c3)C(=O)N2C)cc1 | Ratio IC50 (Homo sapiens): 450; IC50 [2]: 2700 nM |
| 3300 nM | CCCCc1ccc(/N=C2\S/C(=C\c3ccncc3)C(=O)N2C)cc1 |  |
| 15000 nM | O=c1[nH]c2cccc(O)c2n1-c1nc2ccccc2[nH]1 |  |
| 1600 nM | CN1C(=O)/C(=C/c2ccncc2)S/C1=N\c1ccc(C(C)(C)C)cc1 |  |
| 9000 nM | O=c1[nH]c2ccccc2n1-c1nc2cc(Br)ccc2[nH]1 |  |
| 25 nM | CCc1ccc(/N=C2\S/C(=C\c3ccnc(Nc4ccc(-c5nnn[nH]5)cc4)c3)C(=O)N2C)cc1 | Ratio IC50 (Homo sapiens): 33; IC50 [2]: 830 nM |
| 21000 nM | O=c1[nH]c2c(O)cccc2n1-c1nc2ccccc2[nH]1 |  |
| 1290 nM | CCc1ccc(/N=C2\SC(Cc3ccnc(N)c3)C(=O)N2C)cc1 (racemic) |  |
| 76000 nM | CCc1ccc(/N=C2\SC3(CC3c3ccnc(N)c3)C(=O)N2C)cc1 (racemic) |  |

| IC50 (Aurora kinase A [1]) | Compound | also measured |
| --- | --- | --- |
| 380 nM | CCc1ccc(/N=C2\S/C(=C\c3ccncc3)C(=O)N2CC)cc1 |  |
| 9000 nM | CN1C(=O)/C(=C/c2ccncc2)S/C1=N\c1ccccc1 |  |
| 14000 nM | Cc1cccc2[nH]c(-n3c(=O)[nH]c4ccccc43)nc12 |  |
| 480 nM | CCc1ccc(/N=C2\S/C(=C\c3ccncc3)C(=O)N2CCOC)cc1 |  |
| > 200000 nM | CCc1ccc(/N=C2\S/C(=C\c3ccncc3)C(=O)N2CC2CCCCC2)cc1 |  |
| 3500 nM | O=C(O)c1ccc2c(c1)[nH]c(=O)n2-c1nc2ccccc2[nH]1 |  |
| 24 nM | CCc1ccc(/N=C2\SC(Cc3ccnc(Nc4ccc(C(=O)O)cn4)c3)C(=O)N2C)cc1 (racemic) | IC50 (Aurora kinase A [5]): 24 nM |
| 6.2 nM | CCc1ccc(/N=C2\S/C(=C\c3ccnc(Nc4ccc(C(=O)O)cc4)c3)C(=O)N2C)cc1 | Ratio IC50 (Homo sapiens): 250; IC50 [2]: 1540 nM |
| 12000 nM | O=c1[nH]c2ccc(O)cc2n1-c1nc2ccccc2[nH]1 |  |
| 4900 nM | CCc1cccc(/N=C2\S/C(=C\c3ccncc3)C(=O)N2C)c1 |  |
| 190 nM | CCc1ccc(/N=C2\S/C(=C\c3ccnc(NC(=O)CCN)c3)C(=O)N2C)cc1 | Ratio IC50 (Homo sapiens): 53; IC50 [2]: 10000 nM |
| 3500 nM | O=C(O)c1ccc2[nH]c(=O)n(-c3nc4ccccc4[nH]3)c2c1 |  |
| 130 nM | CCc1ccc(/N=C2\S/C(=C\c3ccnc(Nc4ccc(CO)cc4)c3)C(=O)N2C)cc1 | Ratio IC50 (Homo sapiens): 20; IC50 [2]: 2600 nM |
| > 200000 nM | CCc1ccc(/N=C2/SC3(CC3c3ccnc(N)c3)C(=O)N2C)cc1 (racemic) |  |
| 2000 nM | Cc1ccc(/N=C2\S/C(=C\c3ccncc3)C(=O)N2C)cc1C |  |
| 780 nM | CC(C)c1ccc(/N=C2\S/C(=C\c3ccncc3)C(=O)N2C)cc1 |  |
| 4 nM | CCc1ccc(/N=C2\S/C(=C\c3ccnc(NC(=O)CCC(=O)O)c3)C(=O)N2C)cc1 | Ratio IC50 (Homo sapiens): 415; IC50 [2]: 1700 nM |
| 390 nM | CCc1ccc(/N=C2\S/C(=C\c3ccncc3)C(=O)N2C)cc1 |  |
| 1900 nM | CCCc1ccc(/N=C2\S/C(=C\c3ccncc3)C(=O)N2C)cc1 |  |
| 430 nM | CCc1ccc(/N=C2/NC(=O)/C(=C/c3ccncc3)S2)cc1 |  |
| 6500 to 7000 nM | O=c1[nH]c2ccccc2n1-c1nc2ccccc2[nH]1 |  |
| 6.2 nM | CCc1ccc(/N=C2\S/C(=C\c3ccnc(NC(=O)CCCC(=O)O)c3)C(=O)N2C)cc1 | Ratio IC50 (Homo sapiens): 230; IC50 [2]: 1400 nM |
